Consider 21 compounds from ChEMBL document CHEMBL2346581, “Increasing the efficiency of ligands for FK506-binding protein 51 by conformational control” (J Med Chem, 2013).

A word on the Ki: it is the dissociation constant of the complex between target and ligand, obtained from inhibition or displacement. Higher therefore signals weaker binding. For orientation: Kd means a measure of binding affinity in units of concentration. Low readings indicate higher affinity, high ones lower affinity.

Experiment [1] concerns the target T1, Peptidyl-prolyl cis-trans isomerase FKBP5 (Homo sapiens, UniProt Q13451).
T1 sequence (Q13451 whole entry): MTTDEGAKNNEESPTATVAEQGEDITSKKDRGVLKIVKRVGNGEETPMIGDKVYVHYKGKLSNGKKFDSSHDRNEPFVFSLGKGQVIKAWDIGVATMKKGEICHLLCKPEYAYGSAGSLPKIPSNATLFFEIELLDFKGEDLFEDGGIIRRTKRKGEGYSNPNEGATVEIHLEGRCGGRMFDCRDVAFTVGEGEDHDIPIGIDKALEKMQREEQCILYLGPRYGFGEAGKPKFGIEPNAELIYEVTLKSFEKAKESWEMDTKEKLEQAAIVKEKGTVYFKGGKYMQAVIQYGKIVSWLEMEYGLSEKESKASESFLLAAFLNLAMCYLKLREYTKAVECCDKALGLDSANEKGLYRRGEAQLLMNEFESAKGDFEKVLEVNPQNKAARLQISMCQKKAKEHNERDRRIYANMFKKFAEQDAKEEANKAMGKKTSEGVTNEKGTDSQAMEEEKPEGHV
The experiment is described as follows: Binding affinity to human FKBP51 by competitive fluorescence polarization assay. In outline: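 Competitive fluorescence polarization binding assay against the purified FK506-binding domain of human FKBP51, run per a previously described protocol. The read-out is K_i.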
(Fluorescence polarisation rises when a labelled molecule tumbles more slowly, as on binding a larger partner.)

The target in experiment [2] is T2, Peptidyl-prolyl cis-trans isomerase FKBP5 (Homo sapiens) (UniProt Q13451).
T2 sequence (whole entry): T1 sequence (Q13451 whole entry)
The experiment is described as follows: Binding affinity to FKBP51 (unknown origin) assessed as increase in [3H]-dexamethasone binding to glucocorticoid receptor. In outline:
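Reconstituted glucocorticoid receptor (GR) hormone-binding assay. GR-containing lysates were supplemented with purified FKBP51 and incubated with ³H-dexamethasone across a range of compound concentrations. Free ³H-dexamethasone was removed with charcoal–dextran, and GR-bound ³H-dexamethasone was then measured as the read-out.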

Experiment [3] has as its target T1, Peptidyl-prolyl cis-trans isomerase FKBP5. The experiment in a line: Binding affinity to human His-tagged FKBP51 FK1 domain (1 to 140) by isothermal titration calorimetric analysis.
For experiment [4], the target named is Peptidyl-prolyl cis-trans isomerase FKBP1A (Homo sapiens, UniProt P62942). The experiment is described as follows: Binding affinity to FKBP12 (unknown origin) by competitive fluorescence polarization assay.
Chain of Peptidyl-prolyl cis-trans isomerase FKBP1A (P62942 whole entry): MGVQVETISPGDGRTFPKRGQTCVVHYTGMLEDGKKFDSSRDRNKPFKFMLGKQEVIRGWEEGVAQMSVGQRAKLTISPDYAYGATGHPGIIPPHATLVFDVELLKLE

Turning to `CCC(C)(C)C(=O)C(=O)N1CCCCC1C(=O)O[C@H](CCc1ccc(OC)c(OC)c1)c1cccc(OCC(=O)O)c1` (stereo not given in full), in experiment [1], the affinity corresponds to a Ki of 2.7 µM.

Regarding `COc1ccc(OCCN2CC3CCCC(C2=O)N3S(=O)(=O)c2ccc3[nH]c(=O)sc3c2)cc1OC` (stereo not given), in experiment [2], the Activity entry is “Dose-dependent effect”. This compound also gave a Kd in experiment [3] of 10.5 µM.

Take `CCOC(=O)C1CCCCN1S(=O)(=O)c1ccc2[nH]c(=O)sc2c1` (stereo not given): in experiment [1], the Ki was greater than 100 µM.

As for `COc1cc2c(c(OC)c1)[C@]1(C)C3CCC[C@@H](C(=O)N1CC2)N3C(=O)C(=O)c1cc(OC)c(OC)c(OC)c1`, the Ki in experiment [4] stood at 0.5 µM; in experiment [1], 18.1 µM.

As for `COc1cc2c(c(OC)c1)[C@]1(C)C3CCC[C@@H](C(=O)N1CC2)N3S(=O)(=O)c1cc(Cl)cc(Cl)c1`, the Ki is 0.87 µM in experiment [4] and greater than 100 µM in experiment [1].

In experiment [1], `C=CC[C@@H]1/C=C(\C)C[C@H](C)C[C@H](OC)[C@H]2O[C@@](O)(C(=O)C(=O)N3CCCC[C@H]3C(=O)O[C@H](/C(C)=C/[C@@H]3CC[C@@H](O)[C@H](OC)C3)[C@H](C)[C@@H](O)CC1=O)[C@H](C)C[C@@H]2OC` [TACROLIMUS ANHYDROUS] came in with a Ki of 0.08 µM.

As for `COc1ccc(OCCOC(=O)C2CCCCN2C(=O)C(=O)c2cc(OC)c(OC)c(OC)c2)cc1OC` (stereo not given), in experiment [1], the Ki is greater than 100 µM.

For the compound `CCC(C)(C)C(=O)C(=O)N1C2CCC[C@H]1C(=O)N1CCc3cc(OC)cc(OC)c3[C@]21C`, the Ki was 27.7 µM in experiment [4] and greater than 100 µM in experiment [1].

`COc1ccc(OCCN2CCC3CCCC(C2=O)N3C(=O)C(=O)c2cc(OC)c(OC)c(OC)c2)cc1OC` (stereo not given): in experiment [1], the Ki turned out to be 23.7 µM. That is a double-digit micromolar value.

Turning to `COc1ccc(OCCN2CCC3CCCC(C2=O)N3S(=O)(=O)c2ccc3[nH]c(=O)sc3c2)cc1OC` (stereo not given), the Activity result in experiment [2] was “Dose-dependent effect”. The same compound showed a Kd in experiment [3] of 0.36 µM.

In the case of `COc1cc2c(c(OC)c1)[C@]1(C)C3CCC[C@@H](C(=O)N1CC2)N3S(=O)(=O)c1cc(Cl)c(O)c(Cl)c1`, the inhibition constant (Ki) in experiment [4] was 2.1 µM; in experiment [1], greater than 100 µM.

On to `COc1ccc(OCCOC(=O)C2CCCCN2S(=O)(=O)c2cc(Cl)cc(Cl)c2)cc1OC` (stereo not given), for which, in experiment [1], the Ki was greater than 100 µM.

With `COc1ccc(OCCOC(=O)C2CCCCN2S(=O)(=O)c2ccc3[nH]c(=O)sc3c2)cc1OC` (stereo not given), the Activity entry in experiment [2] is “Dose-dependent effect”. In experiment [3], this compound displayed a Kd of 3.3 µM. Also, the Ki in experiment [1] came out at 7.6 µM.

On to `CCN1CC2CCCC(C1=O)N2C(=O)C(=O)c1cc(OC)c(OC)c(OC)c1` (stereo not given), for which the Ki in experiment [1] was greater than 100 µM.

For `COc1ccc(OCCOC(=O)C2CCCCN2S(=O)(=O)c2ccc3ncsc3c2)cc1OC` (stereo not given), in experiment [1], the Ki was greater than 100 µM.

`COc1ccc(CC[C@@H](OC(=O)C2CCCCN2S(=O)(=O)c2cc(Cl)c(O)c(Cl)c2)c2cccc(OCCN3CCOCC3)c2)cc1OC` (stereo not given in full) showed a Ki in experiment [1] of 0.2 µM.

In experiment [1], `CO[C@H]1C[C@@H]2CC[C@@H](C)[C@@](O)(O2)C(=O)C(=O)N2CCCC[C@H]2C(=O)O[C@H]([C@H](C)C[C@@H]2CC[C@@H](O)[C@H](OC)C2)CC(=O)[C@H](C)/C=C(\C)[C@@H](O)[C@@H](OC)C(=O)[C@H](C)C[C@H](C)/C=C/C=C/C=C/1C` [SIROLIMUS] registered a Ki of 0.003 µM. This Ki lies about 67-fold lower than the previous one.

For `COc1ccc(CC[C@@H](OC(=O)C2CCCCN2S(=O)(=O)c2cc(Cl)cc(Cl)c2)c2cccc(OCC(=O)O)c2)cc1OC` (stereo not given in full), the Ki in experiment [1] was 13.8 µM.

The compound `COc1ccc(OCCN2CC3CCCC(C2=O)N3S(=O)(=O)c2cc(Cl)cc(Cl)c2)cc1OC` (stereo not given) came in with a Ki in experiment [1] of 1.2 µM.

As for `COc1cc2c(c(OC)c1)[C@]1(C)C3CCC[C@@H](C(=O)N1CC2)N3C(=O)C(=O)[C@]1(C)CCCC[C@H]1C`, the Ki was 2.8 µM in experiment [4] and greater than 100 µM in experiment [1].

With `COc1ccc(OCCN2CCC3CCCC(C2=O)N3S(=O)(=O)c2cc(Cl)cc(Cl)c2)cc1OC` (stereo not given), the inhibitory constant (Ki) in experiment [1] was 8.8 µM. This lies in the single-digit micromolar range.
